According to ChEMBL document CHEMBL3102810, “Alkylamino derivatives of pyrazinamide: synthesis and antimycobacterial evaluation” (Bioorg Med Chem Lett, 2014):
In brackets after ≈: the same amount, converted by molar mass. Activity calls are given as the source filed them. The calls are words filed in the database; no cut-off is given here.

How the values were obtained:
[1] = system: Mycobacterium avium; test: Antimycobacterial activity against pyrazinamide-resistant Mycobacterium avium CNCTC My 152/73 after 5 days by microplate alamar blue assay; type: functional; conditions: CNCTC My 152/73, 120 h
Method in brief: (§1)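 Microplate alamar blue assay run at pH 5.6, using conditions optimized for pyrazinamide. Strains came from the Czech National Collection of Type Cultures. MIC was read in µg/mL and converted to µM using molecular weight.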

[2] = Lipophilicity, log K of the compound by HPLC analysis; type: physicochemical
[3] = system: Mycobacterium avium; test: Antimycobacterial activity against pyrazinamide-resistant Mycobacterium avium CNCTC My 80/72 after 5 days by microplate alamar blue assay; type: functional; conditions: CNCTC My 80/72, 120 h; method in brief: as §1
[4] = system: Mycobacterium kansasii; test: Antimycobacterial activity against pyrazinamide-resistant Mycobacterium kansasii CNCTC My 235/80 after 5 days by microplate alamar blue assay; type: functional; conditions: CNCTC My 235/80, 120 h; method in brief: as §1
[5] = system: Mycobacterium tuberculosis; test: Antimycobacterial activity against Mycobacterium tuberculosis H37Rv CNCTC My 331/88 after 5 days by microplate alamar blue assay; type: functional; conditions: H37Rv CNCTC My 331/88, 120 h; method in brief: as §1
[6] = system: Trichophyton mentagrophytes; test: Antifungal activity against Trichophyton mentagrophytes 445 after 72 to 120 hrs by microdilution broth method; type: functional, organism-based
[7] = system: Lichtheimia corymbifera; test: Antifungal activity against Absidia corymbifera 272 after 72 to 120 hrs by microdilution broth method; type: functional, organism-based
[8] = system: Aspergillus fumigatus; test: Antifungal activity against Aspergillus fumigatus 231 after 72 to 120 hrs by microdilution broth method; type: functional, organism-based
[9] = system: Nakaseomyces glabratus; test: Antifungal activity against Candida glabrata 20/I after 72 to 120 hrs by microdilution broth method; type: functional, organism-based
[10] = system: Trichosporon asahii; test: Antifungal activity against Trichosporon asahii 1188 after 72 to 120 hrs by microdilution broth method; type: functional, organism-based
[11] = system: Pichia kudriavzevii; test: Antifungal activity against Candida krusei E28 after 72 to 120 hrs by microdilution broth method; type: functional, organism-based
[12] = system: Candida tropicalis; test: Antifungal activity against Candida tropicalis 156 after 72 to 120 hrs by microdilution broth method; type: functional, organism-based
[13] = system: Candida albicans; test: Antifungal activity against Candida albicans ATCC 44859 after 72 to 120 hrs by microdilution broth method; type: functional, organism-based
[14] = system: Trichophyton mentagrophytes; test: Antifungal activity against Trichophyton mentagrophytes after 72 to 120 hrs by microdilution broth method; type: functional, organism-based
[15] = system: Staphylococcus epidermidis; test: Antibacterial activity against Staphylococcus epidermidis H 6966/08 after 48 hrs by microdilution broth method; type: functional
Method in brief: (§2)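 Antibacterial screen with compound concentrations up to a highest level of 500 µM. Results expressed as MIC in µM.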

[16] = system: Klebsiella pneumoniae; test: Antibacterial activity against ESBL positive Klebsiella pneumoniae J 14368/08 after 24 to 48 hrs by microdilution broth method; type: functional, organism-based; method in brief: as §2
[17] = system: Klebsiella pneumoniae; test: Antibacterial activity against Klebsiella pneumoniae D 11750/08 after 24 to 48 hrs by microdilution broth method; type: functional, organism-based; method in brief: as §2
[18] = system: Enterococcus sp.; test: Antibacterial activity against Enterococcus sp. J 14365/08 after 24 to 48 hrs by microdilution broth method; type: functional, organism-based; method in brief: as §2
[19] = system: Staphylococcus epidermidis; test: Antibacterial activity against methicillin-resistant Staphylococcus epidermidis H 5996/08 after 24 to 48 hrs by microdilution broth method; type: functional, organism-based
[20] = system: Pseudomonas aeruginosa; test: Antibacterial activity against Pseudomonas aeruginosa CCM 1961 after 24 to 48 hrs by microdilution broth method; type: functional, organism-based; method in brief: as §2
[21] = system: Escherichia coli; test: Antibacterial activity against Escherichia coli CCM 4517 after 24 to 48 hrs by microdilution broth method; type: functional, organism-based; method in brief: as §2
[22] = system: Staphylococcus aureus; test: Antibacterial activity against Staphylococcus aureus CCM 4516/08 after 24 to 48 hrs by microdilution broth method; type: functional, organism-based; method in brief: as §2
[23] = system: Staphylococcus epidermidis; test: Antibacterial activity against Staphylococcus epidermidis H 6966/08 up to 500 uM after 24 to 48 hrs by microdilution broth method; type: functional, organism-based; method in brief: as §2

NC(=O)c1cnc(NCCCc2ccccc2)cn1
MIC [1]: > 100 µg/mL | log K [2]: 0.1408 | MIC [3]: > 100 µg/mL | MIC [4]: 100 µg/mL | MIC [5]: 98 µM | Activity [6]: inactive | Activity [7]: inactive | Activity [8]: inactive | Activity [9]: inactive | Activity [10]: inactive | Activity [11]: inactive | Activity [12]: inactive | Activity [13]: inactive | Activity [14]: inactive | Activity [15]: inactive | Activity [16]: inactive | Activity [17]: inactive | Activity [18]: inactive | Activity [19]: inactive | Activity [20]: inactive | Activity [21]: inactive | Activity [22]: inactive | Activity [23]: inactive

NC(=O)c1cnc(NCCc2ccccc2)cn1
MIC [1]: > 100 µg/mL | log K [2]: -0.0382 | MIC [3]: > 100 µg/mL | MIC [4]: 100 µg/mL | MIC [5]: 206 µM | Activity [6]: inactive | Activity [7]: inactive | Activity [8]: inactive | Activity [9]: inactive | Activity [10]: inactive | Activity [11]: inactive | Activity [12]: inactive | Activity [13]: inactive | Activity [14]: inactive | Activity [15]: inactive | Activity [16]: inactive | Activity [17]: inactive | Activity [18]: inactive | Activity [19]: inactive | Activity [20]: inactive | Activity [21]: inactive | Activity [22]: inactive | Activity [23]: inactive

CCCNc1cnc(C(N)=O)cn1
MIC [1]: > 100 µg/mL | log K [2]: -0.3878 | MIC [3]: > 100 µg/mL | MIC [4]: > 100 µg/mL | MIC [5]: > 100 µg/mL | Activity [6]: inactive | Activity [7]: inactive | Activity [8]: inactive | Activity [9]: inactive | Activity [10]: inactive | Activity [11]: inactive | Activity [12]: inactive | Activity [13]: inactive | Activity [14]: inactive | Activity [15]: inactive | Activity [16]: inactive | Activity [17]: inactive | Activity [18]: inactive | Activity [19]: inactive | Activity [20]: inactive | Activity [21]: inactive | Activity [22]: inactive | Activity [23]: inactive

CCCCCCNc1cnc(C(N)=O)cn1
MIC [1]: > 100 µg/mL | log K [2]: 0.2389 | MIC [3]: > 100 µg/mL | MIC [4]: 100 µg/mL | MIC [5]: 225 µM | Activity [6]: inactive | Activity [7]: inactive | Activity [8]: inactive | Activity [9]: inactive | Activity [10]: inactive | Activity [11]: inactive | Activity [12]: inactive | Activity [13]: inactive | Activity [14]: inactive | Activity [15]: inactive | Activity [16]: inactive | Activity [17]: inactive | Activity [18]: inactive | Activity [19]: inactive | Activity [20]: inactive | Activity [21]: inactive | Activity [22]: inactive | Activity [23]: inactive

CCCCCNc1cnc(C(N)=O)cn1
MIC [1]: > 100 µg/mL | log K [2]: 0.0181 | MIC [3]: > 100 µg/mL | MIC [4]: > 100 µg/mL | MIC [5]: > 100 µg/mL | Activity [6]: inactive | Activity [7]: inactive | Activity [8]: inactive | Activity [9]: inactive | Activity [10]: inactive | Activity [11]: inactive | Activity [12]: inactive | Activity [13]: inactive | Activity [14]: inactive | Activity [15]: inactive | Activity [16]: inactive | Activity [17]: inactive | Activity [18]: inactive | Activity [19]: inactive | Activity [20]: inactive | Activity [21]: inactive | Activity [22]: inactive | Activity [23]: inactive

NNC(=O)c1ccncc1 [ISONIAZID]
MIC [1]: 6.25 µg/mL (≈ 45.6 µM) | log K [2]: -0.7432 | MIC [3]: 12.5 µg/mL (≈ 91.1 µM) | MIC [4]: 11 µM | MIC [5]: 3 µM
